EBNA-1 inhibitor = EBNA-1 DNA-binding inhibitors, primary screen, biochemical, fluorescence polarization. inhibition, % at 14.8 µM. hit rate 0.34% among 300,000; in the data active = inhibition above about 28%
HCV core dimer = inhibitors of HCV core protein dimerization, primary screen, biochemical, TR-FRET, high-throughput. TR-FRET GST/Flag-core106 dimerization, 1536-well. inhibition, % at 5 µM. hit rate 0.33% among 300,000;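 active = inhibition above the mean of all tested compounds plus 3 SD, set per screening campaign, cut at about 45% in these data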
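Material: Tagged HCV core106 pair (GST and Flag) | Amount: GST-core106 13.5 nM, Flag-core106 17 nM | Medium: KF-containing HEPES buffer, pH 7.45, DTT, CHAPS, BSA | Reagent: Eu donor and XL665 acceptor anti-tag antibodies | Schedule: 4 h at 22.5 °C | Technique: Time-resolved FRET, ex 340 nm, em 617 and 671 nm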
NS3 helicase inh = inhibitors of HCV NS3 helicase, primary screen, biochemical, Cy5 molecular beacon fluorescence. Hepatitis C virus NS3 helicase. NS3 helicase DNA unwinding. hit rate 0.56% among 290,000. inhibition, % at 10.9 µM;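 active = inhibition above the mean of all tested compounds plus 3 SD, set per campaign, cut at about 35% in these data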
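Assay system: hepatitis C virus NS3 helicase domain fragment enzyme. Also added: annealed dual-labelled DNA beacon duplex, ATP-started. Timing: 1 h reaction at 25 °C, ATP-initiated. Technique: Cy5 fluorescence at 0 and 60 min, beacon hairpin quenching. Evaluation: % inhibition of unwinding. Replication: one well per compound.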
ZTA counter = ZTA (EBV) inhibition in EBNA-1 counter-screen; P03206; ZTA-DNA binding, fluorescence polarization; inhibition, % at 11 µM; hit rate 0.15% among 320,000; in the data active = inhibition above about 33%
Target sequence (P03206 whole entry, looked up): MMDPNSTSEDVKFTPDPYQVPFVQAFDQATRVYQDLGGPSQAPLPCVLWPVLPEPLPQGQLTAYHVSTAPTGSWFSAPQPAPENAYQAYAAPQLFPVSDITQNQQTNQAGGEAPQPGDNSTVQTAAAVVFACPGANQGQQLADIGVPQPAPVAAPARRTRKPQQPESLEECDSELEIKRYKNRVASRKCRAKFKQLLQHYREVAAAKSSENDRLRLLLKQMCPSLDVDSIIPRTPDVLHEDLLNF
PfM18AAP inh = PfM18AAP inhibitors, malaria aminopeptidase, primary screen, biochemical, QFRET, recombinant enzyme | M18 aspartyl aminopeptidase (Plasmodium falciparum 3D7) | H-Glu-NHMec fluorogenic cleavage | inhibition, % at 7.35 µM | hit rate 1.2% among 290,000;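 active = inhibition above the campaign mean inhibition over all tested compounds plus 3 SD, cut at about 28% in these data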
ALR inh = inhibitors of human ALR sulfhydryl oxidase, primary screen, biochemical, H2O2 detection, HRP-luminol luminescence, single point | FAD-linked sulfhydryl oxidase ALR (Homo sapiens), P55789 | purified ALR, DTT oxidation | inhibition, % (test concentration not listed) | hit rate 3.8% among 290,000;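 active = mean replicate inhibition above about 79%, with every replicate also reaching it, limit read from the data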
Target sequence (P55789 whole entry, looked up): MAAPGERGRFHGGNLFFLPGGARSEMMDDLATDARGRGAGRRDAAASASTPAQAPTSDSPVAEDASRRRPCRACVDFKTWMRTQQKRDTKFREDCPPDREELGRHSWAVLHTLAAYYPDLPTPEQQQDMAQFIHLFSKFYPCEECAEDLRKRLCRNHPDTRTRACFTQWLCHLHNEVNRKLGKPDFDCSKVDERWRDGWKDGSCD
Each line names hits and unclear results; the compound was inactive in the other large screens. An excerpt weighted towards active compounds, which were near 5.2% of everything screened.

O=C(COC(=O)/C=C/c1cnc2ccccc2n1)NCC(F)(F)F	ALR inh 91
Cc1cccc(C(=O)Nc2ccc(C(=O)c3ccccc3)cc2)c1	none (no result: NS3 helicase inh, PfM18AAP inh)
S=C1NC2(CCCCC2)NN1c1ccccc1	ALR inh 98
Cc1onc(-c2c(Cl)cccc2Cl)c1NC(=O)NNc1ccccc1	none
CCc1noc(C)c1C(=O)N1CCSC1=Nc1cccc(Cl)c1C	none
CCOC(=O)c1c(NC(=O)CSc2n[nH]c(CNc3ccccc3)n2)sc(C)c1C	none
O=C1c2c(O)ccc(O)c2C(=O)c2c(NCCNCCO)ccc(NCCNCCO)c21	EBNA-1 inhibitor 110.4, ZTA counter active, ALR inh 99.8 (no result: NS3 helicase inh, PfM18AAP inh)
COc1ccc(-c2nonc2NC(=O)c2ccco2)cc1OC	none
O=C(NC1CCCCC1)C(c1ccncc1)N(C(=O)c1csnn1)c1cccc(F)c1 (stereo not given)	none
Cc1ccc(CN2CCSc3ccc(C(=O)NCC4CCCO4)cc32)cc1 (stereo not given)	ALR inh 86.7
CC1CCCN(C(=O)c2ccc(-c3ccccc3Cl)o2)C1 (stereo not given)	none (no result: NS3 helicase inh, PfM18AAP inh)
CC(=O)Oc1ccc(-c2cccc(C(=O)N(C)c3ccc(O)cc3)c2)cc1	ALR inh 86.2
Cc1ccsc1/C=C1/NC(=O)N(Cc2ccc(F)cc2)C1=O	none
COc1cccc(C(=O)Nc2ccc(C(=O)NCC3CCCO3)cc2)c1 (stereo not given)	none (no result: NS3 helicase inh, PfM18AAP inh)
O=C(CN1C(=O)COc2ccccc21)NCCCN1CCCCC1	none
COc1cc(/C=C/C(=O)OCC(=O)Nc2c(C)n(C)n(-c3ccccc3)c2=O)ccc1O	ALR inh 99
CN(C)c1ccc(C2CC(=O)OC3=C2C(=O)CC(C)(C)C3)cc1 (stereo not given)	ALR inh 99
O=C(CCN1CCCCC1)NNC(=S)NC(=O)c1ccc(Br)cc1	ALR inh 99
Cc1cccc(N2CCN(CC(=O)N(C)Cc3ccccc3)CC2C)c1 (stereo not given)	ALR inh 98
COc1ccccc1N1CCN(C(=O)C2CCCN(S(=O)(=O)c3ccc4c(c3)oc(=O)n4C)C2)CC1 (stereo not given)	none
Cc1ccc(-c2sc(-c3cccnc3)nc2CC(=O)O)cc1	ALR inh 99
C1=C(c2ccccc2)CCN(c2nc3ccccc3n3cnnc23)C1	ALR inh 95.0
C=CCOc1ccc(CNCC2CCCO2)cc1 (stereo not given)	none
Cc1ccc(C(=O)Nc2ccc(N3CCCC3)cc2)c(C)c1	none
O=C(CCN1C(=O)C2C3CCC(C3)C2C1=O)Nc1ccc(F)cc1 (stereo not given)	none (no result: EBNA-1 inhibitor, HCV core dimer, ZTA counter, ALR inh)
COCc1c(C(=O)N/N=C/c2ccncc2)nnn1-c1nonc1N	none
COc1cc(/C=N/N(C)c2ccccc2)ccc1O	ALR inh 99
COCCN(C(=O)COC(=O)CCC(=O)c1cccs1)c1c(N)n(Cc2ccccc2)c(=O)[nH]c1=O	none (no result: NS3 helicase inh, PfM18AAP inh)
Cc1ccc(NCc2ccccc2O)cc1C	ALR inh 91
CC(=O)c1cc(C)ccc1OC(=O)c1ccncc1	none (no result: ALR inh)
COc1ccc(C(=O)Nc2ccc(N3CCCC3)cc2)cc1OC	ALR inh 99 (no result: EBNA-1 inhibitor, HCV core dimer, ZTA counter)
c1ccc(C2Nc3ccccc3C3OCCCC23)cc1 (stereo not given)	ALR inh 99
Nc1ccc(NC(=O)CCN2CCOCC2)cc1	ALR inh 93 (no result: EBNA-1 inhibitor, HCV core dimer, ZTA counter)
COc1ccccc1-n1c(SCC(=O)Nc2cc(C)on2)nc2c([nH]c3ccccc32)c1=O	none
Cc1oc2cc3oc(=O)c(CC(=O)N[C@@H](C)C(=O)NC(Cc4ccc(Cl)cc4)C(=O)O)c(C)c3cc2c1C (stereo not given in full)	ALR inh 98
CCOc1cc2[nH]c(=S)n(CC3CCCO3)c(=O)c2cc1OCC (stereo not given)	ALR inh 95
CCOc1ccc(NC(=O)CCC(=O)N/N=C(\C)c2cccs2)cc1	none
Cc1cc(-c2nnc(SCC(=O)Nc3nc(-c4ccccc4)cs3)o2)no1	PfM18AAP inh 30, ALR inh 99
Cc1c(NS(=O)(=O)c2ccc3nc(COc4ccccc4Cl)[nH]c3c2)c(=O)n(-c2ccccc2)n1C	ALR inh 98.7
CC(C)(C)c1cc(C(=O)N/N=C/c2ccc(O)cc2)n(-c2ccccc2)n1	ALR inh 93.7
Nc1nc2c(nc(SCc3ccccc3Br)n2C2OC(CO)C(O)C2O)c(=O)[nH]1 (stereo not given)	ALR inh 86
COc1cccc(NC(=O)COC(=O)c2cc(=O)c3ccccc3o2)c1	none (no result: EBNA-1 inhibitor, HCV core dimer, NS3 helicase inh, PfM18AAP inh)
Cc1cc(O)c(Sc2ncn[nH]2)cc1NS(=O)(=O)c1ccc(Cl)cc1	ALR inh 93 (no result: EBNA-1 inhibitor, HCV core dimer, NS3 helicase inh, PfM18AAP inh)
